Assay results: ChEMBL document CHEMBL1152462, “Betulinic acid derivatives that target gp120 and inhibit multiple genetic subtypes of human immunodeficiency virus type 1” (Antimicrob Agents Chemother, 2008)
Calls of active or inactive are those of the source. The rule behind the calls is not given here.

What was measured:
[1] = tested on: Human immunodeficiency virus 1; experiment: Inhibition of V3-speciifc monoclonal antibody 39F binding to HIV1 3B gp120 by ELISA-based competitive binding assay
[2] = tested on: Human immunodeficiency virus 1; experiment: Antiviral activity against HIV1 ZM55F.PB28a infected in human TZM-b1 cells assessed as inhibition of viral infection after 2 days postinfection by luciferase reporter gene assay; type: functional, organism-based; conditions: Human immunodeficiency virus 1, ZM55F.PB28a, TZM-b1, 48 h
How it was run: (§1)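 Single-round infection of TZM-bl cells with 200 TCID50 of virus in the presence of varying compound concentrations, top concentration 15 µM. After 2 days, medium was removed and Bright-Glo reagent added to read luminescence. IC50 is the concentration giving 50% reduction in luciferase RLU relative to virus-control wells.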

[3] = tested on: Human immunodeficiency virus 1; experiment: Antiviral activity against HIV1 Du123.6 infected in human TZM-b1 cells assessed as inhibition of viral infection after 2 days postinfection by luciferase reporter gene assay; type: functional, organism-based; conditions: Human immunodeficiency virus 1, Du123.6, TZM-b1, 48 h; how it was run: as §1
[4] = tested on: Human immunodeficiency virus 1; experiment: Antiviral activity against HIV1 5768.4 infected in human TZM-b1 cells assessed as inhibition of viral infection after 2 days postinfection by luciferase reporter gene assay; type: functional, organism-based; conditions: Human immunodeficiency virus 1, 5768.4, TZM-b1, 48 h; how it was run: as §1
[5] = tested on: Human immunodeficiency virus 1; experiment: Antiviral activity against HIV1 ZM214M.PL15 infected in human TZM-b1 cells assessed as inhibition of viral infection after 2 days postinfection by luciferase reporter gene assay; type: functional, organism-based; conditions: Human immunodeficiency virus 1, ZM214M.PL15, TZM-b1, 48 h; how it was run: as §1
[6] = tested on: Human immunodeficiency virus 1; experiment: Antiviral activity against HIV1 Q842.d12 infected in human TZM-b1 cells assessed as inhibition of viral infection after 2 days postinfection by luciferase reporter gene assay; type: functional, organism-based; conditions: Human immunodeficiency virus 1, Q842.d12, TZM-b1, 48 h; how it was run: as §1
[7] = tested on: Human immunodeficiency virus 1; experiment: Antiviral activity against HIV1 REJO4541.67 infected in human TZM-b1 cells assessed as inhibition of viral infection after 2 days postinfection by luciferase reporter gene assay; type: functional, organism-based; conditions: Human immunodeficiency virus 1, REJO4541.67, TZM-b1, 48 h; how it was run: as §1
HOS [8] = experiment: Inhibition of HIV1 3B gp120/CD4 complex binding to CCR5 expressing HOS cells at […] after 1 hr by competitive binding assay; type: cell-based; conditions: Human immunodeficiency virus 1
How it was run: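 HOS.CCR5 cells were plated on poly-D-lysine and held overnight at 37°C. Soluble CD4 (4.5 nM) was premixed 1:1 with gp120 (Ba-L or IIIB) for 15 min at room temperature. The complex was added to cells with compound at 5 µg/ml for 1 h at 37°C. Bound gp120 was detected with FITC anti-gp120 (1 h), washed three times in PBS, and read by fluorescence at 490/520 nm.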

[9] = tested on: Human immunodeficiency virus 1; experiment: Antiviral activity against HIV1 SS1196.1 infected in human TZM-b1 cells assessed as inhibition of viral infection after 2 days postinfection by luciferase reporter gene assay; type: functional, organism-based; conditions: Human immunodeficiency virus 1, SS1196.1, TZM-b1, 48 h; how it was run: as §1
[10] = tested on: Human immunodeficiency virus 1; experiment: Antiviral activity against HIV1 WITO4160.33 infected in human TZM-b1 cells assessed as inhibition of viral infection after 2 days postinfection by luciferase reporter gene assay; type: functional, organism-based; conditions: Human immunodeficiency virus 1, WITO4160.33, TZM-b1, 48 h; how it was run: as §1
[11] = tested on: Human immunodeficiency virus 1; experiment: Antiviral activity against HIV1 Q769.d22 infected in human TZM-b1 cells assessed as inhibition of viral infection after 2 days postinfection by luciferase reporter gene assay; type: functional, organism-based; conditions: Human immunodeficiency virus 1, Q769.d22, TZM-b1, 48 h; how it was run: as §1
[12] = Cytotoxicity against human TZM-bl cells at 15 uM after 2 days by trypan blue exclusion assay; type: cell-based; conditions: 48 h
[13] = tested on: Human immunodeficiency virus 1; experiment: Antiviral activity against HIV1 6535.3 infected in human TZM-b1 cells assessed as inhibition of viral infection after 2 days postinfection by luciferase reporter gene assay; type: functional, organism-based; conditions: Human immunodeficiency virus 1, 6535.3, TZM-b1, 48 h; how it was run: as §1
[14] = tested on: Human immunodeficiency virus 1; experiment: Inhibition of V3-speciifc monoclonal antibody 447-52 binding to HIV1 Ba-L gp120 by ELISA-based competitive binding assay
[15] = tested on: Human immunodeficiency virus 1; experiment: Antiviral activity against HIV1 HXB2 infected in human TZM-b1 cells assessed as inhibition of viral infection after 2 days postinfection by luciferase reporter gene assay; type: functional, organism-based; conditions: Human immunodeficiency virus 1, HXB2, TZM-b1, 48 h; how it was run: as §1
[16] = tested on: Human immunodeficiency virus 1; experiment: Antiviral activity against HIV1 Q23.71 infected in human TZM-b1 cells assessed as inhibition of viral infection after 2 days postinfection by luciferase reporter gene assay; type: functional, organism-based; conditions: Human immunodeficiency virus 1, Q23.71, TZM-b1, 48 h; how it was run: as §1
[17] = tested on: Human immunodeficiency virus 1; experiment: Antiviral activity against HIV1 Q168.a2 infected in human TZM-b1 cells assessed as inhibition of viral infection after 2 days postinfection by luciferase reporter gene assay; type: functional, organism-based; conditions: Human immunodeficiency virus 1, Q168.a2, TZM-b1, 48 h; how it was run: as §1
[18] = tested on: Human immunodeficiency virus 1; experiment: Antiviral activity against HIV1 NL4-3 infected in human TZM-b1 cells assessed as inhibition of viral infection after 2 days postinfection by luciferase reporter gene assay; type: functional, organism-based; conditions: Human immunodeficiency virus 1, NL4-3, TZM-b1, 48 h; how it was run: as §1
[19] = tested on: Human immunodeficiency virus 1; experiment: Inhibition of V3-speciifc monoclonal antibody […] binding to HIV1 Ba-L gp120 by ELISA-based competitive binding assay
[20] = tested on: Human immunodeficiency virus 1; experiment: Antiviral activity against HIV1 ZM197M.PB7 infected in human TZM-b1 cells assessed as inhibition of viral infection after 2 days postinfection by luciferase reporter gene assay; type: functional, organism-based; conditions: Human immunodeficiency virus 1, ZM197M.PB7, TZM-b1, 48 h; how it was run: as §1
[21] = tested on: Human immunodeficiency virus 1; experiment: Antiviral activity against HIV1 TRO.11 infected in human TZM-b1 cells assessed as inhibition of viral infection after 2 days postinfection by luciferase reporter gene assay; type: functional, organism-based; conditions: Human immunodeficiency virus 1, TRO.11, TZM-b1, 48 h; how it was run: as §1
[22] = tested on: Human immunodeficiency virus 1; experiment: Antiviral activity against HIV1 ZM109F.PB4 infected in human TZM-b1 cells assessed as inhibition of viral infection after 2 days postinfection by luciferase reporter gene assay; type: functional, organism-based; conditions: Human immunodeficiency virus 1, ZM109F.PB4, TZM-b1, 48 h; how it was run: as §1
[23] = tested on: Human immunodeficiency virus 1; experiment: Antiviral activity against HIV1 Q259.d2.17 infected in human TZM-b1 cells assessed as inhibition of viral infection after 2 days postinfection by luciferase reporter gene assay; type: functional, organism-based; conditions: Human immunodeficiency virus 1, Q259.d2.17, TZM-b1, 48 h; how it was run: as §1
[24] = Ratio of inhibition of HIV1 […] envelope glycoprotein 120-mediated membrane fusion to inhibition of HIV1 (isolate YU2) envelope glycoprotein 120-mediated membrane fusion
[25] = tested on: Human immunodeficiency virus 1; experiment: Antiviral activity against HIV1 Du422.1 infected in human TZM-b1 cells assessed as inhibition of viral infection after 2 days postinfection by luciferase reporter gene assay; type: functional, organism-based; conditions: Human immunodeficiency virus 1, Du422.1, TZM-b1, 48 h; how it was run: as §1
[26] = tested on: Human immunodeficiency virus 1; experiment: Antiviral activity against HIV1 CAP.2.00.G3 infected in human TZM-b1 cells assessed as inhibition of viral infection after 2 days postinfection by luciferase reporter gene assay; type: functional, organism-based; conditions: Human immunodeficiency virus 1, CAP.2.00.G3, TZM-b1, 48 h; how it was run: as §1
[27] = tested on: Human immunodeficiency virus 1; experiment: Antiviral activity against HIV1 Du151.2 infected in human TZM-b1 cells assessed as inhibition of viral infection after 2 days postinfection by luciferase reporter gene assay; type: functional, organism-based; conditions: Human immunodeficiency virus 1, Du151.2, TZM-b1, 48 h; how it was run: as §1
[28] = tested on: Human immunodeficiency virus 1; experiment: Antiviral activity against HIV1 CAP244.2.00.D3 infected in human TZM-b1 cells assessed as inhibition of viral infection after 2 days postinfection by luciferase reporter gene assay; type: functional, organism-based; conditions: Human immunodeficiency virus 1, CAP244.2.00.D3, TZM-b1, 48 h; how it was run: as §1
[29] = tested on: Human immunodeficiency virus 1; experiment: Inhibition of V3-speciifc monoclonal antibody 447-52D binding to HIV1 3B gp120 by ELISA-based competitive binding assay
[30] = tested on: Human immunodeficiency virus 1; experiment: Antiviral activity against HIV1 QH0515.1 infected in human TZM-b1 cells assessed as inhibition of viral infection after 2 days postinfection by luciferase reporter gene assay; type: functional, organism-based; conditions: Human immunodeficiency virus 1, QH0515.1, TZM-b1, 48 h; how it was run: as §1
[31] = tested on: Human immunodeficiency virus 1; experiment: Antiviral activity against HIV1 RHPA4259.7 infected in human TZM-b1 cells assessed as inhibition of viral infection after 2 days postinfection by luciferase reporter gene assay; type: functional, organism-based; conditions: Human immunodeficiency virus 1, RHPA4259.7, TZM-b1, 48 h; how it was run: as §1
[32] = Cytotoxicity against human TZM-bl cells after 2 days by trypan blue exclusion assay; type: cell-based; conditions: 48 h
HOS [33] = experiment: Inhibition of HIV1 Ba-L gp120/CD4 complex binding to CCR5 expressing HOS cells at 5 µg/ml after 1 hr by competitive binding assay; conditions: Human immunodeficiency virus 1
[34] = tested on: Human immunodeficiency virus 1; experiment: Antiviral activity against HIV1 Q461.e2 infected in human TZM-b1 cells assessed as inhibition of viral infection after 2 days postinfection by luciferase reporter gene assay; type: functional, organism-based; conditions: Human immunodeficiency virus 1, Q461.e2, TZM-b1, 48 h; how it was run: as §1

Compound: C=C(C)[C@@H]1CC[C@]2(C(=O)NCCCCCCCC(=O)N[C@@H](CC(C)C)[C@H](O)CC(=O)O)CC[C@]3(C)[C@H](CC[C@@H]4[C@@]5(C)CC[C@H](O)C(C)(C)[C@@H]5CC[C@]43C)[C@@H]12
- inhibition [1]: Dose-dependent effect
- IC50 [2]: 750 nM
- IC50 [3]: 90 nM
- IC50 [4]: 670 nM
- IC50 [5]: 70 nM
- IC50 [6]: 810 nM
- IC50 [7]: 1070 nM
- inhibition (HOS [8]): Active
- IC50 [9]: 210 nM
- IC50 [10]: 390 nM
- IC50 [11]: 4070 nM
- Activity [12]: Non-toxic
- IC50 [13]: 7300 nM
- inhibition [14]: Active
- IC50 [15]: 80 nM
- IC50 [16]: 1610 nM
- IC50 [17]: 620 nM
- IC50 [18]: 100 nM
- inhibition [19]: inactive
- IC50 [20]: 90 nM
- IC50 [21]: 750 nM
- IC50 [22]: 810 nM
- IC50 [23]: 250 nM
- Ratio [24]: 30
- IC50 [25]: 650 nM
- IC50 [26]: 80 nM
- IC50 [27]: 810 nM
- IC50 [28]: 1210 nM
- inhibition [29]: Dose-dependent effect
- IC50 [30]: 1260 nM
- IC50 [31]: 820 nM
- IC50 [32]: > 50000 nM
- inhibition (HOS [33]): Active
- IC50 [34]: 310 nM

Compound: C=C(C)[C@@H]1CC[C@]2(C(=O)NCCCCCCCNC(C)=O)CC[C@]3(C)[C@H](CC[C@@H]4[C@@]5(C)CC[C@H](O)C(C)(C)[C@@H]5CC[C@]43C)[C@@H]12
- IC50 [2]: 340 nM
- IC50 [3]: 80 nM
- IC50 [4]: 450 nM
- IC50 [5]: 48 nM
- IC50 [6]: 390 nM
- IC50 [7]: 850 nM
- IC50 [9]: 220 nM
- IC50 [10]: 140 nM
- IC50 [11]: 3700 nM
- Activity [12]: Non-toxic
- IC50 [13]: 1030 nM
- IC50 [15]: 70 nM
- IC50 [16]: 450 nM
- IC50 [17]: 310 nM
- IC50 [18]: 110 nM
- IC50 [20]: 90 nM
- IC50 [21]: 790 nM
- IC50 [22]: 400 nM
- IC50 [23]: 280 nM
- IC50 [25]: 170 nM
- IC50 [26]: 140 nM
- IC50 [27]: 190 nM
- IC50 [28]: 400 nM
- IC50 [30]: 1050 nM
- IC50 [31]: 640 nM
- IC50 [32]: > 50000 nM
- IC50 [34]: 380 nM
